pIC50: −log10 of the molar value.

For one experiment, the system named is RAW264.7. The experiment in a line: Cytotoxicity against mouse RAW264.7 cells after 24 hrs by MTT assay. The format is cell-based. The conditions noted are these: RAW264.7, 24 h. A digest of the protocol: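 Growth of non-LPS RAW264.7 cells was measured by MTT after 24 h with compound: MTT for 4 h, formazan dissolved in DMSO, OD570. Untreated cells were set as 100% viability. IC50 is the concentration giving 50% growth inhibition.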
In general, pIC50 refers to −log10 of the IC50, conventionally taken in molar units. The compound `COC1=C[C@@H]2[C@@H]3Cc4ccc(OC)c(OCc5ccc(COc6c(OC)ccc7c6[C@@]68CCN(C)[C@@H](C7)[C@H]6C=C(OC)C(=O)C8)cc5)c4[C@]2(CCN3C)CC1=O` showed a pIC50 of 4.90.
The same measure, in the same setting: to `COC1=C[C@@H]2[C@@H]3Cc4ccc(OC)c(OCCCCCCCCCOc5c(OC)ccc6c5[C@@]57CCN(C)[C@@H](C6)[C@H]5C=C(OC)C(=O)C7)c4[C@]2(CCN3C)CC1=O` belongs 5.43; to `COC1=C[C@@H]2[C@@H]3Cc4ccc(OC)c(OCc5cccc(COc6c(OC)ccc7c6[C@@]68CCN(C)[C@@H](C7)[C@H]6C=C(OC)C(=O)C8)c5)c4[C@]2(CCN3C)CC1=O`, 4.85; to `CCCCCOc1c(OC)ccc2c1[C@@]13CCN(C)[C@@H](C2)[C@H]1C=C(OC)C(=O)C3`, 4.27.
The same measure, in the same setting: to `CCCCCCCCCCOc1c(OC)ccc2c1[C@@]13CCN(C)[C@@H](C2)[C@H]1C=C(OC)C(=O)C3` belongs 5.72; to `COC1=C[C@@H]2[C@@H]3Cc4ccc(OC)c(OCCCCCCCCCCOc5c(OC)ccc6c5[C@@]57CCN(C)[C@@H](C6)[C@H]5C=C(OC)C(=O)C7)c4[C@]2(CCN3C)CC1=O`, 5.55; to `COC1=C[C@@H]2[C@@H]3Cc4ccc(OC)c(OCCOCCOCCOCCOc5c(OC)ccc6c5[C@@]57CCN(C)[C@@H](C6)[C@H]5C=C(OC)C(=O)C7)c4[C@]2(CCN3C)CC1=O`, under 4.00.
Still for that read-out and setting: to `COC1=C[C@@H]2[C@@H]3Cc4ccc(OC)c(OCCCCCCOc5c(OC)ccc6c5[C@@]57CCN(C)[C@@H](C6)[C@H]5C=C(OC)C(=O)C7)c4[C@]2(CCN3C)CC1=O` belongs 5.02; to `COC1=C[C@@H]2[C@@H]3Cc4ccc(OC)c(OCCCCCOc5c(OC)ccc6c5[C@@]57CCN(C)[C@@H](C6)[C@H]5C=C(OC)C(=O)C7)c4[C@]2(CCN3C)CC1=O`, 5.38.
`CCCC(=O)Oc1c(OC)ccc2c1[C@@]13CCN(C)[C@@H](C2)[C@H]1C=C(OC)C(=O)C3` had a pIC50 of under 4.00.
Still for that read-out and setting: for `COC1=C[C@@H]2[C@@H]3Cc4ccc(OC)c(OCCCCCCCOc5c(OC)ccc6c5[C@@]57CCN(C)[C@@H](C6)[C@H]5C=C(OC)C(=O)C7)c4[C@]2(CCN3C)CC1=O` the value was 5.59.
The compound `COC1=C[C@@H]2[C@@H]3Cc4ccc(OC)c(OC(=O)CCCCCCC(=O)Oc5c(OC)ccc6c5[C@@]57CCN(C)[C@@H](C6)[C@H]5C=C(OC)C(=O)C7)c4[C@]2(CCN3C)CC1=O` had a pIC50 of 4.76.
Same read-out and setting: for `CCCCCCOc1c(OC)ccc2c1[C@@]13CCN(C)[C@@H](C2)[C@H]1C=C(OC)C(=O)C3` the value was 4.54.
The compound `CCCCCCC(=O)Oc1c(OC)ccc2c1[C@@]13CCN(C)[C@@H](C2)[C@H]1C=C(OC)C(=O)C3` showed a pIC50 of 4.41.
The same measure, in the same setting: to `COC1=C[C@@H]2[C@@H]3Cc4ccc(OC)c(OCCOCCOc5c(OC)ccc6c5[C@@]57CCN(C)[C@@H](C6)[C@H]5C=C(OC)C(=O)C7)c4[C@]2(CCN3C)CC1=O` belongs 4.22.
As to `CCCCCC(=O)Oc1c(OC)ccc2c1[C@@]13CCN(C)[C@@H](C2)[C@H]1C=C(OC)C(=O)C3`, the pIC50 was 4.11.
The same measure, in the same setting: to `COC1=C[C@@H]2[C@@H]3Cc4ccc(OC)c(OC(=O)CCCCCC(=O)Oc5c(OC)ccc6c5[C@@]57CCN(C)[C@@H](C6)[C@H]5C=C(OC)C(=O)C7)c4[C@]2(CCN3C)CC1=O` belongs 4.28.
On the same count and under the same terms, for `CCCCCCCCCOc1c(OC)ccc2c1[C@@]13CCN(C)[C@@H](C2)[C@H]1C=C(OC)C(=O)C3` the value was 4.84.

A further experiment concerns RAW264.7. The experiment in a line: Antiinflammatory activity in mouse RAW264.7 cells assessed as inhibition of LPS-induced nitric oxide production after 24 hrs by Griess method. The note with it: RAW264.7, 24 h. The format is functional, cell-based. A digest of the protocol: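 Cells were treated with compound (0.5–100 µM; 0.1% DMSO final) and LPS 500 ng/mL together for 24 h. Nitrite in the medium was read with Griess reagent (10 min, room temperature, dark) at OD540. IC50 comes from three separate experiments, each in triplicate.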
Regarding `COC1=C[C@@H]2[C@@H]3Cc4ccc(OC)c(OCCCCCCCCCOc5c(OC)ccc6c5[C@@]57CCN(C)[C@@H](C6)[C@H]5C=C(OC)C(=O)C7)c4[C@]2(CCN3C)CC1=O`, the pIC50 is 5.54.
On the same count and under the same terms, to `CCCCCOc1c(OC)ccc2c1[C@@]13CCN(C)[C@@H](C2)[C@H]1C=C(OC)C(=O)C3` belongs 4.41.
On the same count and under the same terms, for `COC1=C[C@@H]2[C@@H]3Cc4ccc(OC)c(OCCOCCOCCOCCOc5c(OC)ccc6c5[C@@]57CCN(C)[C@@H](C6)[C@H]5C=C(OC)C(=O)C7)c4[C@]2(CCN3C)CC1=O` the value was under 4.00; for `COC1=C[C@@H]2[C@@H]3Cc4ccc(OC)c(OCCCCCOc5c(OC)ccc6c5[C@@]57CCN(C)[C@@H](C6)[C@H]5C=C(OC)C(=O)C7)c4[C@]2(CCN3C)CC1=O`, 5.44.
On the same count and under the same terms, for `N=C(N)NN` [PIMAGEDINE] the value was 4.65; for `CCCC(=O)Oc1c(OC)ccc2c1[C@@]13CCN(C)[C@@H](C2)[C@H]1C=C(OC)C(=O)C3`, under 4.00.
